From ChEMBL document CHEMBL1240482, “Synthesis and antiproliferative evaluation of certain indeno[1,2-c]quinoline derivatives. Part 2” (J Med Chem, 2010)
Activity calls are given as the source filed them. The calls are words filed in the database; no cut-off is given here.

Assays:
[1] = Cytotoxicity against human SKHep cells after 48 hrs by MTT assay; assay type: functional
Summary of the method: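 Cells grown in DMEM with 10% FBS at 37 °C and 5% CO2, seeded at 5 × 10^3 per well and allowed 24 h before drug. Serial dilutions from DMSO stocks applied for 48 h. MTT (2 mg/mL in PBS) added for 2 h, formazan dissolved in DMSO, absorbance read at 570 nm. GI50 interpolated by linear regression from at least three points in the 20-80% range; three independent experiments.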

[2] = biological target: T1, DNA topoisomerase 1 (Homo sapiens) (UniProt P11387); assay: Inhibition of human topoisomerase 1 assessed as decrease in pBR322 mobility on agarose gel at 10 uM by electrophoresis
T1 sequence (whole entry): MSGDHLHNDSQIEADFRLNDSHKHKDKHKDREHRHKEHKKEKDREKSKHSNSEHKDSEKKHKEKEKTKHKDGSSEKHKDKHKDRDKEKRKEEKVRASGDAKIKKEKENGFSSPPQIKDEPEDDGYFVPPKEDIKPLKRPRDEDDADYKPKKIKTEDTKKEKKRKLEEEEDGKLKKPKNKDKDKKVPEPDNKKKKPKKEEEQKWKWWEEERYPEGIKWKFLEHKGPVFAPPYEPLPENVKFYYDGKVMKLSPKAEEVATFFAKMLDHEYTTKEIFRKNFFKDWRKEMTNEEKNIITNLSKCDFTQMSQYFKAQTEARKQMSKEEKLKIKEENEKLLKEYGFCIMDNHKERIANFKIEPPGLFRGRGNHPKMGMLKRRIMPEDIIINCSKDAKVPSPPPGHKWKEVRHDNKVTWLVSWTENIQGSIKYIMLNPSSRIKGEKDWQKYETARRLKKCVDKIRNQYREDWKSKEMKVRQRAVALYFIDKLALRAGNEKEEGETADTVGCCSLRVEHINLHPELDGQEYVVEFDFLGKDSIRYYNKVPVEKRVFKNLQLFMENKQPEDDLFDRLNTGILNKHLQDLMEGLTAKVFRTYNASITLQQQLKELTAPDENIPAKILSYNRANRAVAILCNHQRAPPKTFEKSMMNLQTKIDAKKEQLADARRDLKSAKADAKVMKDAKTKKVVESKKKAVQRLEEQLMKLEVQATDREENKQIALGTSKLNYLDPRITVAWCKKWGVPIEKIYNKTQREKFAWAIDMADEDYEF
Summary of the method: (§1)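 Enzyme preincubated with compound before DNA addition; reaction run 30 min at 37 °C and stopped with SDS. Products resolved on 1% agarose, stained with ethidium bromide, quantified by densitometry.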

DNA topoisomerase 1 = biological target: T2, DNA topoisomerase 1 (Homo sapiens, UniProt P11387); assay: Inhibition of human topoisomerase 1 assessed as decrease in pBR322 mobility on agarose gel by electrophoresis; summary of the method: as §1
T2 sequence (P11387 whole entry): T1 sequence (whole entry)

[3] = Clearance in CD1 mouse at 2 mg/ kg, iv; assay type: ADME, organism-based; parameters: dose 2 mg/ kg, route intravenous; details: in vivo
Summary of the method: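 Fasted male CD-1 (Crl.) mice, 22-24 g; single tail-vein bolus of 2.0 mg/kg in PEG400/ethanol/water (30/5/65), 10 mL/kg. Cardiac-puncture blood into K-EDTA at 0-27 h, three mice per time point; plasma analysed by LC-MS/MS after acetonitrile precipitation. Parameters calculated from mean plasma concentrations.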

[4] = Half life in CD1 mouse at 20 mg/ kg, po; assay type: ADME, organism-based; parameters: dose 20 mg/ kg, route oral; details: in vivo
Summary of the method: (§2)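 Male CD-1 (Crl.) mice, 22-24 g, fasted 4 h before dosing; single oral gavage of 20 mg/kg as a suspension in 0.5% methylcellulose/water, 10 mL/kg. Cardiac-puncture plasma (K-EDTA) taken predose to 27 h, three mice per time point; LC-MS/MS quantification.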

[5] = Oral bioavailability in CD1 mouse at 20 mg/ kg, po; assay type: ADME, organism-based; details: in vivo; summary of the method: as §2
BT-483 = assay: Antitumor activity against human BT-483 cells xenografted in BALB/c athymic mouse assessed as reduction in tumor size at 10 to 20 mg/kg, iv; assay type: functional, organism-based
Summary of the method: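 Balb/C athymic nude mice, 6-8 weeks, about 20 g, given subcutaneous BT483 breast cancer cells. Once tumours averaged about 500 mm3, dosed iv at 10 or 20 mg/kg once daily for 14 days, in a cosolvent formulation diluted in 5% dextrose; vehicle controls; three animals per group. Caliper volume taken as width × length × height.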

Mus musculus [6] = assay: Toxicity to BALB/c mouse assessed as survival rate at 10 mg/kg, iv; assay type: organism-based; parameters: dose 10 mg/kg, route intravenous; details: in vivo
Summary of the method: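 Balb/C athymic nude mice (6-8 weeks, ~20 g) bearing subcutaneous BT483 breast xenografts (0.5 × 10^6 cells). Treatment began at ~500 mm3 tumour volume: cosolvent formulation diluted in 5% dextrose, iv at 10 or 20 mg/kg once daily for 14 days; controls received vehicle. 3 animals per group. Survival was assessed by Kaplan-Meier analysis at study end, p < 0.05.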

Mus musculus [7] = assay: Toxicity to BALB/c mouse assessed as change in glutamic oxalacetic transaminase at 20 mg/kg, iv; assay type: organism-based; parameters: dose 20 mg/kg, route intravenous; details: in vivo
Summary of the method: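 BALB/c mice, 3 per group, randomized by body weight (stratified). Dosed iv via tail vein at 10, 20 or 40 mg/kg in PEG 400/ethanol/water (20/20/60), once every 3 days for 2 weeks; solvent controls. Weighed throughout. After a 24 h fast, heart blood was drawn under ether; GOT, GPT, BUN and creatinine were measured on an analyzer. Liver and kidney taken for H&E.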

Structure (SMILES): COc1ccc2c(c1)/C(=N\OCCN1CCCC1)c1c-2c(O)nc2ccccc12
- GI50 [1]: 1240 nM
- inhibition [2]: 71%
- IC50 (DNA topoisomerase 1): 3.76 µM
- clearance [3]: 193 mL/min/kg
- half-life [4]: 132 min
- bioavailability [5]: 10.9%
- Activity (BT-483): Active
- Activity (Mus musculus [6]): Non-toxic
- Activity (Mus musculus [7]): Non-toxic
